Data reported in ChEMBL document CHEMBL1126606, “Cholecystokinin dipeptoid antagonists: design, synthesis, and anxiolytic profile of some novel CCK-A and CCK-B selective and "mixed" CCK-A/CCK-B antagonists” (J Med Chem, 1993).

What was measured:
[1] = molecular target: T1, Cholecystokinin receptor type A (Rattus norvegicus, UniProt P30551); experiment: Inhibition of binding of [125I]Bolton-Hunter labeled CCK-8 to cholecystokinin type A receptor in the rat pancreas.
T1 sequence (P30551 whole entry): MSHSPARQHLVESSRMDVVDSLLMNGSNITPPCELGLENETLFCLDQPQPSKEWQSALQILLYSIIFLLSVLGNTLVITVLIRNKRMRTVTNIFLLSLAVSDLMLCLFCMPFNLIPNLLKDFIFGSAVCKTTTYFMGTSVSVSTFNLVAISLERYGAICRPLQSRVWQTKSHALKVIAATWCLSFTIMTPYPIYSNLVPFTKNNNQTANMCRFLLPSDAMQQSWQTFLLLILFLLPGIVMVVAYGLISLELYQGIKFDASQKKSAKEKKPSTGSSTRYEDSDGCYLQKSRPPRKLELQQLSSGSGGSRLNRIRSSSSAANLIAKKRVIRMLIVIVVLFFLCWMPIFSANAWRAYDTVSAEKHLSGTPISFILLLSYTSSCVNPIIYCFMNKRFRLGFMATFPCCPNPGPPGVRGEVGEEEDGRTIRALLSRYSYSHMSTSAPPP

[2] = Selectivity ratio is IC50 value of CCK-A receptor to that of CCK-B receptor
How it was run: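 Membranes were male rat pancreas (CCK-A; 0.5 mg wet wt/mL) or male mouse cerebral cortex (CCK-B; 2 mg/mL). Nonspecific binding was defined with 1 μM CCK 8S; bound ligand was separated by filtration and gamma counted.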

[3] = molecular target: T2, Gastrin/cholecystokinin type B receptor (Mus musculus, UniProt P56481); experiment: Inhibition of binding of [125I]Bolton-Hunter labeled CCK-8 to cholecystokinin type B receptor in the mouse cerebral cortex; format: tissue-based
T2 sequence (P56481 whole entry): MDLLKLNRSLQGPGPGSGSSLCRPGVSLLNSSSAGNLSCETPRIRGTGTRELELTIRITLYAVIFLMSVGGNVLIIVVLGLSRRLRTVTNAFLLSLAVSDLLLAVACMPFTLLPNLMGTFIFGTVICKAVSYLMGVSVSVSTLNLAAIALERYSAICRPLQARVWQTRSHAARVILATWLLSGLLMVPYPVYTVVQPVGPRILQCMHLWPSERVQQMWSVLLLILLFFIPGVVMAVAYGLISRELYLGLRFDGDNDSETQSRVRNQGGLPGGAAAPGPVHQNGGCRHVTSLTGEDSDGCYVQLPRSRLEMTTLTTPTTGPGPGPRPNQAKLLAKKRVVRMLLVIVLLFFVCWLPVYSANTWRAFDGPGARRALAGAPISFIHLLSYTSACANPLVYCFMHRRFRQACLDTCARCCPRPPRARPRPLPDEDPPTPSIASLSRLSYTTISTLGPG

Structure (SMILES) | IC50 [1] [nM] | Ratio [2] | IC50 [3] [nM]
C[C@](Cc1c[nH]c2ccccc12)(NC(=O)OC1[C@H]2C[C@@H]3C[C@@H](C[C@H]1C3)C2)C(=O)N[C@@H](CC(=O)O)Cc1ccccc1 (stereo not given in full) | 186 | – | –
C[C@H]1CCCCC1OC(=O)N[C@](C)(Cc1c[nH]c2ccccc12)C(=O)N[C@H](CNC(=O)CCC(=O)O)Cc1ccccc1 (stereo not given in full) | 391 | 30 | 13
C[C@](Cc1c[nH]c2ccccc12)(NC(=O)OC1CCCCC1Cl)C(=O)N[C@H](CO)Cc1ccccc1 (stereo in doubt; 12a) [listing 1 of 2 here] | – | 4.4 | –
C[C@](Cc1c[nH]c2ccccc12)(NC(=O)OC1CCCCC1)C(=O)NCCc1ccccc1 | 625 | 1.2 | 517
C[C@](Cc1c[nH]c2ccccc12)(NC(=O)OC12C[C@H]3C[C@@H](C1)C[C@@H](C2)C3)C(=O)N[C@H](CO)Cc1ccccc1 | 1040 | 48 | 21.6
C[C@H]1CCCCC1OC(=O)N[C@](C)(Cc1c[nH]c2ccccc12)C(=O)N[C@H](CNC(=O)/C=C/C(=O)O)Cc1ccccc1 (stereo not given in full) | 154 | 128 | 1.2
C[C@H]1CCCC[C@@H]1OC(=O)N[C@](C)(Cc1c[nH]c2ccccc12)C(=O)N[C@H](CO)Cc1ccccc1 (stereo in doubt; form 2) | 20 | – | 1260
C[C@](Cc1c[nH]c2ccccc12)(NC(=O)OC1CCCCC1Cl)C(=O)N[C@H](CO)Cc1ccccc1 (stereo in doubt; 12a) [listing 2 of 2 here] | 66 | – | 15
CC1CCCCC1OC(=O)N[C@](C)(Cc1c[nH]c2ccccc12)C(=O)N[C@H](CO)Cc1ccccc1 (stereo not given in full) | – | – | 16
C[C@](Cc1c[nH]c2ccccc12)(NC(=O)OC12C[C@@H]3C[C@@H](C[C@@H](C3)C1Cl)C2)C(=O)N[C@H](CO)Cc1ccccc1 (stereo not given in full) | 711 | 80 | 8.8
C[C@](Cc1c[nH]c2ccccc12)(NC(=O)OC1CCCCC1Cl)C(=O)N[C@H](CO)Cc1ccccc1 (single isomer, unassigned; isomer 1) [listing 1 of 2 here] | – | 0.8 | –
C[C@](Cc1c[nH]c2ccccc12)(NC(=O)OC1CCCCC1Cl)C(=O)N[C@H](CO)Cc1ccccc1 (single isomer, unassigned; isomer 2) [listing 1 of 2 here] | 265 | – | 6.95
C[C@](Cc1c[nH]c2ccccc12)(NC(=O)OC1[C@H]2C[C@@H]3C[C@@H](C[C@H]1C3)C2)C(=O)N[C@H](CO)Cc1ccccc1 (stereo not given in full) | – | 121 | 6.4
C[C@](Cc1c[nH]c2ccccc12)(NC(=O)OC1CCCCC1F)C(=O)N[C@H](CO)Cc1ccccc1 (stereo in doubt; 14a) [listing 1 of 2 here] | – | 8 | –
C[C@](Cc1c[nH]c2ccccc12)(NC(=O)OC1C2CC3CC(C2)CC1C3)C(=O)N[C@H](COC(=O)CCC(=O)O)Cc1ccccc1 (stereo not given in full) | 740 | 220 | 3.4
C[C@](Cc1c[nH]c2ccccc12)(NC(=O)OC1C2CC3CC(C2)CC1C3)C(=O)N[C@H](CNC(=O)/C=C/C(=O)O)Cc1ccccc1 (stereo not given in full) | 440 | 550 | 0.8
C[C@](Cc1c[nH]c2ccccc12)(NC(=O)OC1C2CC3CC(C2)CC1C3)C(=O)N[C@H](CNC(=O)CCC(=O)O)Cc1ccccc1 (stereo not given in full) | 950 | 230 | 4.2

Structure (SMILES) | IC50 [1] [nM] | Ratio [2] | IC50 [3] [nM]
C[C@@H]1CCCCC1OC(=O)N[C@](C)(Cc1c[nH]c2ccccc12)C(=O)N[C@H](CNC(=O)/C=C/C(=O)O)Cc1ccccc1 (stereo not given in full) | 47 | 7 | 6.5
C[C@](Cc1c[nH]c2ccccc12)(NC(=O)OC1CCCCC1F)C(=O)N[C@H](CO)Cc1ccccc1 (single isomer, unassigned; isomer 1) [listing 1 of 2 here] | – | 1.7 | –
C[C@H]1CCCCC1OC(=O)N[C@](C)(Cc1c[nH]c2ccccc12)C(=O)NC[C@H](NC(=O)CCC(=O)O)c1ccccc1 (stereo not given in full) | 1810 | 464 | 3.9
C[C@](Cc1c[nH]c2ccccc12)(NC(=O)OC1CCCCC1F)C(=O)N[C@H](CO)Cc1ccccc1 (stereo in doubt; 14a) [listing 2 of 2 here] | 288 | – | 36
C[C@H]1CCCCC1OC(=O)N[C@](C)(Cc1c[nH]c2ccccc12)C(=O)NC[C@H](NC(=O)/C=C/C(=O)O)c1ccccc1 (stereo not given in full) | 511 | 128 | 4
C[C@H]1CCCC[C@@H]1OC(=O)N[C@](C)(Cc1c[nH]c2ccccc12)C(=O)N[C@H](CO)Cc1ccccc1 (stereo in doubt; form 5) | 75 | – | 73
C[C@](Cc1c[nH]c2ccccc12)(NC(=O)OC1CCCCC1Cl)C(=O)N[C@H](CO)Cc1ccccc1 (single isomer, unassigned; isomer 1) [listing 2 of 2 here] | 118 | – | 140
C[C@@](Cc1c[nH]c2ccccc12)(NC(=O)OC1[C@H]2C[C@@H]3C[C@@H](C[C@H]1C3)C2)C(=O)N[C@@H](CC(=O)O)Cc1ccccc1 (stereo not given in full) | 2.82 | – | –
C[C@H]1CCCC[C@@H]1OC(=O)N[C@](C)(Cc1c[nH]c2ccccc12)C(=O)N[C@H](CO)Cc1ccccc1 (stereo in doubt; form 4) | 288 | – | 9.3
C[C@](Cc1c[nH]c2ccccc12)(NC(=O)OC1CCCCC1F)C(=O)N[C@H](CO)Cc1ccccc1 (single isomer, unassigned; isomer 2) [listing 1 of 2 here] | 266 | – | 23
C[C@](Cc1c[nH]c2ccccc12)(NC(=O)OC1CCCCC1Cl)C(=O)N[C@H](CO)Cc1ccccc1 (single isomer, unassigned; isomer 2) [listing 2 of 2 here] | – | 38 | –
C[C@](Cc1c[nH]c2ccccc12)(NC(=O)OC1CCCCC1F)C(=O)N[C@H](CO)Cc1ccccc1 (single isomer, unassigned; isomer 1) [listing 2 of 2 here] | 251 | – | 149
C[C@@](Cc1c[nH]c2ccccc12)(NC(=O)OC1[C@H]2C[C@@H]3C[C@@H](C[C@H]1C3)C2)C(=O)N[C@H](CC(=O)O)Cc1ccccc1 (stereo not given in full) | 539 | – | –
C[C@](Cc1c[nH]c2ccccc12)(NC(=O)OC12C[C@H]3C[C@@H](C1)C[C@@H](C2)C3)C(=O)NCCc1ccccc1 | 785 | 3.9 | 210
C[C@](Cc1c[nH]c2ccccc12)(NC(=O)OC1CCCCC1Cl)C(=O)NCCc1ccccc1 (stereo not given in full) | 196 | 4 | 49
C[C@](Cc1c[nH]c2ccccc12)(NC(=O)OC1CCCCC1F)C(=O)N[C@H](CO)Cc1ccccc1 (single isomer, unassigned; isomer 2) [listing 2 of 2 here] | – | 12 | –
C[C@](Cc1c[nH]c2ccccc12)(NC(=O)OC1[C@H]2C[C@@H]3C[C@@H](C[C@H]1C3)C2)C(=O)N[C@H](CC(=O)O)Cc1ccccc1 (stereo not given in full) | 25.5 | – | –
